Experimental findings from ChEMBL document CHEMBL1124860, “Purine derivatives as competitive inhibitors of human erythrocyte membrane phosphatidylinositol 4-kinase” (J Med Chem, 1990) are described below.

For series [1], the target named is T1, Phosphatidylinositol 4-kinase, PI4K (Homo sapiens, UniProt Q9BTU6+Q8TCG2+Q9UBF8+P42356). Format: protein assay.
The target of series [2] is T1, Phosphatidylinositol 4-kinase, PI4K. As to the kind of experiment: Binding affinity (Ki) against human phosphatidylinositol 4-kinase. Type of series: protein assay. An outline of the steps:
(§1)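 Human erythrocyte plasma membranes (0.36 mg protein) were incubated with PI (0.12 mM, [2-3H]PI tracer), ATP at 100 µM, ouabain, vanadate, DTT, 0.6% Triton X-100, MgCl2, EGTA, KCl/NaCl and HEPES pH 7.4 for 10 min at 30 °C. Lipids were extracted and deacylated, and the aqueous phase collected. Compounds were screened at 500 µM, then IC50 fitted from single dose-response curves. Ki = IC50/(1+[S]/Km), with ATP Km 221.5 µM.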

A short description of series [3]: Vmax value was determined. Type of series: ADME.
Series [4] relates to CCn1cnc2c(N)ncnc21. Nature of the series: (§2) Inhibition of Phosphatidylinositol 4-kinase at the ATP binding site. Conditions: Homo sapiens. Type of series: protein assay. An outline of the steps: as §1
The subject of series [5] is Nc1[nH]cnc2ncnc1-2. The series is described as §2. Type of series: protein assay. The settings on record: Homo sapiens. An outline of the steps: as §1
Series [6] concerns Nc1ncnc2c1ncn2C1CCCO1. The series is described as §2. Format: protein assay. Conditions: Homo sapiens. The gist of the method: as §1
Series [7] relates to Nc1ncnc2c1ncn2[C@@H]1O[C@H](CO)[C@@H](O)[C@H]1O. The description is as §2. Format: protein assay. Conditions: Homo sapiens. An outline of the steps: as §1
The subject of series [8] is c1ccc(CNc2ncnc3[nH]cnc23)cc1. Described as §2. Format: protein assay. The settings on record: Homo sapiens. The gist of the method: as §1

For `COc1cccc(-n2cnc3c(N)ncnc32)c1`, the IC50 (commonly the concentration that gives 50% inhibition) in series [1] worked out at 22.9 µM. Moreover, in series [2], the Ki (in general, a dissociation constant, usually derived from enzyme kinetics or from competition with a known ligand) is 15.8 µM.
In series [1], `Nc1ncnc2ccccc12` [4-AMINOQUINAZOLINE] gave an IC50 of 91.7 µM. Also, the Ki in series [2] was found to be 63.4 µM.
On to `Nc1ncnc2c1ncn2C1CCCO1` (stereo not drawn), for which the Vmax in series [3] was 25800 c.p.m. Further, the 50% inhibitory concentration (IC50) in series [1] came out at 28.2 µM. The same compound yielded an inhibition constant Ki in series [2] of 21.2 µM.
`Nc1[nH]cnc2nc(-c3ccccn3)nc1-2`: the IC50 in series [1] is 75.6 µM. Moreover, the inhibition constant (Ki) in series [2] was determined as 52.3 µM.
For `Nc1nc(N)c2[nH]c(-c3ccccc3)nc2n1`, the IC50 in series [1] was found to be 199.5 µM. In series [2], this compound had an inhibitory constant (Ki) of 137.7 µM.
In the same order, the values of `Nc1ncnc2c1ncn2-c1ccccc1F` are 11.9 µM and 8.3 µM.
The compound `CC(C)(C)c1ccc(-n2cnc3c(N)ncnc32)cc1` displayed a half-inhibitory concentration (IC50) in series [1] of 46.1 µM. In addition, in series [2], the Ki is 31.7 µM.
Regarding `Nc1ncnc2c1ncn2[C@@H]1O[C@H](CO)[C@@H](O)[C@H]1O` [ADENOSINE], in series [3], the Vmax stood at 31400 c.p.m. Also, the IC50 in series [1] is 30.3 µM. This compound gave a Ki in series [2] of 19.2 µM.
In turn, `Nc1ncnc2c1ncn2C12CC3CC(CC(C3)C1)C2` registered an IC50 in series [1] of 6 µM. For the same compound, the Ki in series [2] was 4.1 µM.
`CC(C)(C)Cn1cnc2c(N)ncnc21` gave an IC50 in series [1] of 12.8 µM. In addition, the Ki in series [2] worked out at 9 µM.
Turning to `Nc1ncnc2c1ncn2Cc1ccccc1` [9-BENZYL-9H-ADENINE], the concentration for half-maximal inhibition (IC50) in series [1] worked out at 84.4 µM. In series [2], this compound gave a Ki of 57.9 µM.
Regarding `Nc1nc(N)c2nc[nH]c2n1.O=S(=O)(O)O`, in series [1], the half-inhibitory concentration (IC50) came to 146.8 µM. Besides, the Ki in series [2] was 101.2 µM.
In the same order, the values of `CCCCCc1nc2c(N)ncnc2n1-c1ccccc1` are 51.9 µM and 35.8 µM.
As for `CCCCCc1nc2c(N)ncnc2n1CCCCC`, the IC50 in series [1] turned out to be 126.5 µM.
`Nc1ncnc2c1ncn2C1CCCCC1` had an IC50 in series [1] of 6 µM. The inhibition constant Ki in series [2] worked out at 3.7 µM.
Take `Nc1ncnc2c1nc1n2CCCC1`: in series [1], the half-inhibitory concentration (IC50) came out at 52.4 µM. The same compound registered a Ki in series [2] of 35.8 µM.
`Cl.Nc1[nH]cnc2nc(NCc3ccccc3)nc1-2` came in with a 50% inhibitory concentration (IC50) in series [1] of 133 µM. In series [2], this compound displayed an inhibition constant Ki of 91.7 µM.
Consider `Nc1ncnc2c1ncn2-c1cccnc1`, for which the half-inhibitory concentration (IC50) in series [1] is 46.2 µM. The Ki in series [2] turned out to be 31.8 µM.
For `Cc1nc2[nH]cnc(N)c-2n1`, the IC50 in series [1] came to 195.4 µM. Further, the Ki in series [2] turned out to be 134.3 µM.
Consider `CC1(n2cnc3c(N)ncnc32)CCCCC1`, for which the half-maximal inhibitory concentration (IC50) in series [1] was 7.2 µM. In addition, in series [2], the inhibition constant Ki amounted to 5 µM.
In the same order, the values of `Nc1ncnc2[nH]c(-c3ccccc3)nc12` are 48.8 µM and 33.6 µM.
Regarding “Phosphatidylinositol 4-kinase, PI4K (Homo sapiens) (from UniProt Q9BTU6+Q8TCG2+Q9UBF8+P42356)”, the Km – broadly, the substrate concentration at which the rate is half of its maximum – in series [4] came to 257 µM; in series [5] it was 297 µM; in series [6], 262 µM; in series [7], 179 µM; in series [8], 239 µM.
Turning to `Cl.Nc1ncnc2nc(Br)[nH]c12`, in series [1], the half-inhibitory concentration (IC50) turned out to be 215.3 µM. This compound displayed an inhibition constant Ki in series [2] of 148.4 µM.
On to `CC(C)n1cnc2c(N)ncnc21`, for which the IC50 in series [1] came out at 14.9 µM. The Ki in series [2] was 10.3 µM.
`CCC(CC)(CC)n1cnc2c(N)ncnc21`: the IC50 in series [1] is 134.1 µM. In series [2], this compound showed a Ki of 93.7 µM.
In the case of `CC(C)(C)n1cnc2c(N)ncnc21`, the IC50 in series [1] was found to be 10.2 µM. Further, the inhibition constant Ki in series [2] amounted to 6.9 µM.
For `Nc1nc2ncnc-2c[nH]1` [2-AMINOPURINE], the concentration for half-maximal inhibition (IC50) in series [1] was found to be 341.6 µM. The Ki in series [2] worked out at 235.4 µM.
Consider `Nc1ncnc2c1ncn2[C@@H]1O[C@H](COP(=O)(O)OP(=O)(O)O)[C@@H](O)[C@H]1O` [ADENOSINE DIPHOSPHATE], for which, in series [1], the concentration for half-maximal inhibition (IC50) was determined as 145.3 µM. Further, the Ki in series [2] amounted to 100.1 µM.
In series [1], `Nc1ncnc2c1ncn2-c1cccc(F)c1` registered a 50% inhibitory concentration (IC50) of 25.6 µM. The inhibition constant (Ki) in series [2] turned out to be 17.9 µM.
Compound `Nc1ncnc2c1ncn2C1CCCC1` gave an IC50 in series [1] of 8.7 µM. For the same compound, the Ki in series [2] worked out at 6 µM.
The compound `COc1ccc(-n2cnc3c(N)ncnc32)cc1` had a 50% inhibitory concentration (IC50) in series [1] of 21.9 µM. This compound also showed a Ki in series [2] of 15.2 µM.
Turning to `Cn1c(-c2ccccc2)nc2c(N)ncnc21`, the 50% inhibitory concentration (IC50) in series [1] was 34.9 µM. The inhibition constant Ki in series [2] stood at 24.1 µM.
The compound `Nc1ncnc2cc3ccccc3cc12` had an IC50 in series [1] of 33 µM. Also, the inhibition constant (Ki) in series [2] stood at 22.7 µM.
In the same order, the values of `Nc1ncnc2c1nc(-c1ccccc1)n2-c1ccccc1` are 16.4 µM and 11 µM.
`Nc1ncnc2c1ncn2C1CCCCCC1` had a concentration for half-maximal inhibition (IC50) in series [1] of 7.2 µM. For the same compound, the Ki in series [2] turned out to be 5 µM.
Turning to `c1ccc(CNc2ncnc3nc[nH]c23)cc1` [6-BENZYLAMINOPURINE], in series [3], the Vmax is reported as 25800 c.p.m. In series [1], this compound gave an IC50 of 240.4 µM. This compound showed a Ki in series [2] of 199 µM.
`CN(C)c1ncnc2nc[nH]c12` [DIMETHYLADENINE] returned an IC50 in series [1] of 218 µM. Further, in series [2], the Ki amounted to 150.2 µM.
In series [1], `Nc1[nH]cnc2nc(-c3cccc4ccccc34)nc1-2` came in with an IC50 of 129.8 µM. In series [2], this compound returned an inhibition constant (Ki) of 89.5 µM.
`Nc1ncnc2[nH]ncc12`: the IC50 in series [1] was determined as 144.9 µM. The compound further registered an inhibition constant (Ki) in series [2] of 99.9 µM.
For `CC1(C)O[C@@H]2[C@H](O1)[C@@H](CO)O[C@H]2n1cnc2c(N)ncnc21`, the 50% inhibitory concentration (IC50) in series [1] is 12.1 µM. The inhibitory constant (Ki) in series [2] worked out at 8.4 µM.
In series [1], `Nc1ncnc2c1ncn2-c1ccccc1` came in with an IC50 of 15.4 µM. In addition, the Ki in series [2] is 10.3 µM.
The compound `Nc1ncnc2c1ncn2-c1cccc2ccccc12` yielded an IC50 in series [1] of 78.8 µM. In series [2], this compound returned an inhibition constant (Ki) of 54.4 µM.
Regarding `Cl.Nc1ncnc2nc[nH]c12`, the Vmax in series [3] was 22800 c.p.m. Besides, the half-inhibitory concentration (IC50) in series [1] is 182.6 µM. In series [2], this compound came in with an inhibition constant Ki of 85.8 µM.
As to `Nc1ncnc2scnc12`, the IC50 in series [1] turned out to be 116.9 µM. Moreover, in series [2], the Ki was found to be 80.6 µM.
The compound `Nc1ncnc2c1cnn2-c1ccccc1` gave a half-maximal inhibitory concentration (IC50) in series [1] of 16.1 µM. This compound gave an inhibitory constant (Ki) in series [2] of 11 µM.
`Cn1cnc2c(N)ncnc21` gave an IC50 in series [1] of 161 µM. This compound gave a Ki in series [2] of 110.9 µM.
In the same order, the values of `Nc1ncnc2c1ncn2-c1ccc(Cl)cc1` are 41.1 µM and 28.2 µM.
The compound `Cn1ncc2c(N)ncnc21` gave an IC50 in series [1] of 82.5 µM. The inhibition constant Ki in series [2] was determined as 56.8 µM.
Take `Nc1ncnc2c1ncn2C1O[C@H](CI)[C@@H](O)[C@H]1O` (stereo partly drawn): the IC50 in series [1] was 23.1 µM. For the same compound, in series [2], the Ki was determined as 15.9 µM.
`CCCCCc1nc2[nH]cnc(N)c-2n1` gave an IC50 in series [1] of 68.9 µM. The Ki in series [2] amounted to 47.5 µM.
Take `Cc1nc2c(N)ncnc2n1-c1ccccc1`: the IC50 in series [1] turned out to be 16.4 µM. In addition, the inhibition constant (Ki) in series [2] was determined as 11 µM.
Consider `CCn1cnc2c(N)ncnc21`, for which the Vmax in series [3] is 20800 c.p.m. Further, the 50% inhibitory concentration (IC50) in series [1] is 32.4 µM. In series [2], this compound displayed a Ki of 25.5 µM.
Take `Cc1ccccc1-n1cnc2c(N)ncnc21`: in series [1], the IC50 was determined as 23.6 µM. The same compound had an inhibition constant (Ki) in series [2] of 16.5 µM.
